# Measured values from ChEMBL document CHEMBL4017524, “A Novel Arylurea Fatty Acid That Targets the Mitochondrion and Depletes Cardiolipin To Promote Killing of Breast Cancer Cells” (J Med Chem, 2017).
# Activity calls are given as the source filed them. The calls are words filed in the database; no cut-off is given here.
# Key:
# [1] = test system: MDA-MB-231; experiment: Cytotoxicity against human MDA-MB-231 cells assessed as decrease in ATP production at 10 uM after 24 to 48 hrs by CellTiter-Glo luminescent assay; type: functional, cell-based
# [2] = test system: MDA-MB-231; experiment: Induction of apoptosis in human MDA-MB-231 cells assessed as mitochondrial membrane disruption by measuring red to green fluorescence ratio at 10 uM after 24 hrs by JC-1 staining based microscopic method relative to control; type: functional
# In short: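 Cells exposed for 24 h at 10 µM, then stained with the cationic dye JC-1. Red (aggregate, intact inner membrane) to green (monomer) fluorescence ratio expressed relative to DMSO control. Mean±SEM of three experiments.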
# [3] = test system: MDA-MB-231; experiment: Antitumor activity against human MDA-MB-231 cells xenografted in Balb/c nu/nu mouse assessed as decrease in Ki67 biomarkers at 2.5 to 40 mg/kg, ip qd administered 6 days per week for 32 to 38 days by […] immunohistochemical analysis; type: functional, organism-based
# In short: (§1)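 Female nu/nu mice, 7 weeks old, n=5-8 per group. Each received 4x10⁵ cells in 100 µl by subcutaneous injection into the 4th mammary fat pad. Intraperitoneal dosing at graded doses. Body weights and tumour sizes were measured. Isolated tumour sections were stained for TUNEL (apoptosis) and Ki67 (proliferation), with DAPI nuclear stain.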
# [4] = test system: MDA-MB-231; experiment: Cell cycle arrest in human MDA-MB-231 cells assessed as decrease in accumulation of G2M phase at 10 uM after 24 hrs by propidium iodide staining based flow cytometric analysis; type: functional
# [5] = test system: T47D; experiment: Induction of apoptosis in human T47D cells assessed as increase in caspases 3/7 activity at 10 uM after 48 hrs by Caspase-Glo assay; type: functional, cell-based
# [6] = test system: MDA-MB-231; experiment: Induction of mitochondrial membrane disruption in human MDA-MB-231 cells assessed as mitochondrial phosphatidylglycerol level at 14 uM after 24 hrs in presence of oleic acid; type: functional, cell-based
# [7] = test system: T47D; experiment: Cytotoxicity against human T47D cells assessed as decrease in ATP production at 10 uM up to 72 hrs by CellTiter-Glo luminescent assay; type: functional, cell-based
# [8] = test system: MDA-MB-468; experiment: Induction of apoptosis in human MDA-MB-468 cells assessed as increase in caspases 3/7 activity at 10 uM after 48 hrs by Caspase-Glo assay; type: functional, cell-based
# [9] = test system: MCF7; experiment: Cytotoxicity against human MCF7 cells assessed as decrease in ATP production at 10 uM up to 72 hrs by CellTiter-Glo luminescent assay; type: functional, cell-based
# [10] = test system: MDA-MB-231; experiment: Induction of apoptosis in human MDA-MB-231 cells assessed as increase in caspases 3/7 activity at 10 uM after 24 hrs by Caspase-Glo assay relative to control; type: functional
# In short: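 Executioner caspase-3/7 activity read after 24 h exposure at 10 µM and expressed relative to DMSO-treated control. Basal activity per 7.5 x 10⁴ cells was recorded. Mean±SEM of three separate experiments.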
# [11] = test system: Mus musculus; experiment: Toxicity in Balb/c nude mouse assessed as change in body weight at 2.5 to 40 mg/kg, ip qd for 5 days; type: organism-based; conditions: in vivo, 120 h
# In short: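 Balb/c mice given 2.5-40 mg/kg intraperitoneally for 5 days. Weight gain and other signs of toxicity were monitored.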
# [12] = test system: MDA-MB-231; experiment: Induction of mitochondrial membrane disruption in human MDA-MB-231 cells assessed as mitochondrial cardiolipin level at 14 uM after 24 hrs in presence of oleic acid; type: functional, cell-based
# [13] = test system: MDA-MB-231; experiment: Cytotoxicity against human MDA-MB-231 cells assessed as decrease in cell viability at 40 uM after 48 hrs by crystal violet staining based assay; type: functional
# [14] = test system: MDA-MB-231; experiment: Induction of apoptosis in human MDA-MB-231 cells assessed as viable cells at 10 uM after 48 hrs by annexin VFITC/7AAD staining based flow cytometry (reference value: 86.2 +/- 2.3%); type: functional; conditions: MDA-MB-231, 48 h, read-out: Activity
# In short: (§2)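 Annexin V-FITC/7AAD flow cytometry of cells after 48 h at 10 µM. Quadrants: E4 annexin V only (early apoptotic), E2 dual-stained (late apoptotic), E1 7AAD only, E3 unstained (viable). Compared with DMSO control. Mean±SEM from three experiments.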
# [15] = test system: MDA-MB-231; experiment: Cell cycle arrest in human MDA-MB-231 cells assessed as decrease in accumulation of S phase at 10 uM after 24 hrs by propidium iodide staining based flow cytometric analysis; type: functional
# [16] = test system: MCF7; experiment: Induction of apoptosis in human MCF7 cells assessed as increase in caspases 3/7 activity at 10 uM after 48 hrs by Caspase-Glo assay; type: functional, cell-based
# [17] = test system: MDA-MB-231; experiment: Cytotoxicity against human MDA-MB-231 cells assessed as decrease in cell viability at 40 uM after 48 hrs in presence of alpha-tocopherol by crystal violet staining based assay; type: functional
# [18] = test system: MDA-MB-231; experiment: Induction of apoptosis in human MDA-MB-231 cells assessed as necrotic cells at 10 uM after 48 hrs by annexin VFITC/7AAD staining based flow cytometry (reference value: 1.5 +/- 0.2%); type: functional; in short: as §2
# [19] = test system: MDA-MB-231; experiment: Antitumor activity against human MDA-MB-231 cells xenografted in ip dosed Balb/c nu/nu mouse assessed as decrease in tumor volume administered once daily 6 days per week for 32 to 38 days; type: functional, organism-based; in short: as §1
# [20] = test system: MDA-MB-231; experiment: Cell cycle arrest in human MDA-MB-231 cells assessed as decrease in accumulation of G0G1 phase at 10 uM after 24 hrs by propidium iodide staining based flow cytometric analysis; type: functional
# [21] = test system: MDA-MB-231; experiment: Cell cycle arrest in human MDA-MB-231 cells assessed as accumulation at sub-G1 phase at 10 uM after 24 hrs by propidium iodide staining based flow cytometric analysis (reference value: 1.4 +/- 0.03%); type: functional
# [22] = test system: MDA-MB-468; experiment: Cytotoxicity against human MDA-MB-468 cells assessed as decrease in ATP production at 10 uM up to 72 hrs by CellTiter-Glo luminescent assay; type: functional, cell-based
# [23] = test system: MDA-MB-231; experiment: Cytotoxicity against human MDA-MB-231 cells assessed as decrease in ATP production at 10 uM after 24 hrs in presence of mitochondrial permeability transition pore inhibitor cyclosporin A by CellTiter-Glo luminescent assay; type: functional, cell-based
# In short: (§3)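 ATP formation read in MDA-MB-231 cells co-treated with BAPTA-AM (5 or 25 µM) or with cyclosporin A (10 or 20 µM).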
# [24] = test system: MDA-MB-231; experiment: Cytotoxicity against human MDA-MB-231 cells assessed as ATP production at 10 uM after 24 hrs by CellTiter-Glo luminescent assay relative to control; type: functional
# In short: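 MDA-MB-231 cells exposed to 10 µM for 24 h, then ATP formation measured and expressed relative to DMSO-treated control. Basal ATP per 7.5 x 10⁴ cells was recorded at 24 h. Mean±SEM from three separate experiments.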
# [25] = test system: MDA-MB-231; experiment: Induction of apoptosis in human MDA-MB-231 cells assessed as late apoptotic cells at 10 uM after 48 hrs by annexin VFITC/7AAD staining based flow cytometry (reference value: 5.9 +/- 0.9%); type: functional; in short: as §2
# [26] = test system: MDA-MB-231; experiment: Antitumor activity against human MDA-MB-231 cells xenografted in Balb/c nu/nu mouse assessed as TUNEL positive cells at 2.5 to 40 mg/kg, ip qd administered 6 days per week for 32 to 38 days; type: functional, organism-based; in short: as §1
# [27] = test system: MDA-MB-231; experiment: Induction of apoptosis in human MDA-MB-231 cells assessed as plasma membrane phospholipid phosphatidylcholine level per 1.05 X 10^7 cells at 14 uM after 24 hrs (reference value: 91 +/- 9 ug); type: functional
# [28] = test system: MDA-MB-231; experiment: Induction of reactive oxygen species in human MDA-MB-231 cells after 2 to 6 hrs by 2',7'-dichlorofluorescin dye based flow cytometric analysis; type: functional, cell-based
# In short: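 Pro-oxidant stress followed by flow cytometry using 2',7'-dichlorofluorescin diacetate after 2-6 h of treatment in MDA-MB-231 cells.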
# [29] = test system: MDA-MB-231; experiment: Cytotoxicity against human MDA-MB-231 cells assessed as decrease in ATP production at 10 uM after 24 hrs in presence of Ca2+ chelator BAPTA-AM by CellTiter-Glo luminescent assay; type: functional, cell-based; in short: as §3
# [30] = test system: MDA-MB-231; experiment: Induction of apoptosis in human MDA-MB-231 cells assessed as early apoptotic cells at 10 uM after 48 hrs by annexin VFITC/7AAD staining based flow cytometry (reference value: 6.6 +/- 1.4%); type: functional; in short: as §2
# [31] = test system: MDA-MB-231; experiment: Induction of mitochondrial membrane disruption in human MDA-MB-231 cells assessed as mitochondrial cardiolipin level at 14 uM after 24 hrs relative to control; type: functional
# [32] = test system: MDA-MB-231; experiment: Induction of mitochondrial membrane disruption in human MDA-MB-231 cells assessed as mitochondrial phosphatidylglycerol level at 14 uM after 24 hrs relative to control; type: functional
# [33] = test system: MDA-MB-231; experiment: Cytotoxicity against human MDA-MB-231 cells assessed as ATP production at 10 uM after 48 hrs by CellTiter-Glo luminescent assay relative to control; type: functional
# [34] = test system: MDA-MB-231; experiment: Induction of apoptosis in human MDA-MB-231 cells assessed as mitochondrial membrane disruption at 10 uM after 6 hrs by JC-1/Hoechst 33342 staining based fluorescence microscopic assay; type: functional, cell-based
# In short: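 Treatment with 10 µM or DMSO for 6 h. Cells were washed twice with serum-free medium, then incubated with JC-1 in serum-free medium at 37°C for 20 min. Hoechst 33342 nuclear counterstain, then fluorescence microscopy of green monomers versus red aggregates.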
# [35] = test system: MCF-10A; experiment: Cytotoxicity against human MCF10A cells assessed as decrease in ATP production at 10 to 20 uM after 48 hrs by CellTiter-Glo luminescent assay; type: cell-based
# [36] = test system: MDA-MB-231; experiment: Cytotoxicity against human MDA-MB-231 cells assessed as decrease in cell adherence at 40 uM after 48 hrs by crystal violet staining based assay; type: functional
# [37] = test system: MDA-MB-231; experiment: Induction of apoptosis in human MDA-MB-231 cells assessed as increase in caspases 3/7 activity at 10 uM after 48 hrs by Caspase-Glo assay; type: functional, cell-based
# [38] = test system: MDA-MB-231; experiment: Cell cycle arrest in human MDA-MB-231 cells at 10 uM after 24 hrs by propidium iodide staining based flow cytometric analysis
# [39] = test system: MDA-MB-231; experiment: Induction of apoptosis in human MDA-MB-231 cells at 10 uM after 48 hrs by annexin VFITC/7AAD staining based flow cytometry; type: functional, cell-based; in short: as §2
structure (smiles),measurement,setting,value
O=C(O)CCCCCCCCCCCCCCCNC(=O)Nc1ccc(F)cc1,Activity,[1],inactive
same,Activity,[2],inactive
O=C(O)CCCCCCCCCCCCCCCNC(=O)Nc1ccc(Cl)c(C(F)(F)F)c1,Activity,[3],Active
same,Activity,[4],Active
same,Activity,[5],Active
same,Activity,[6],inactive
same,Activity,[7],Active
same,Activity,[8],inactive
same,Activity,[9],Active
same,Activity,[10],203%
same,Activity,[11],Non-Toxic
same,Activity,[12],inactive
same,Activity,[13],Active
same,viability at 10 µM,[14],62.4%
same,Activity,[15],Active
same,Activity,[16],inactive
same,Activity,[17],Active
same,Activity,[18],5.9%
same,Activity,[19],Dose-dependent effect
same,Activity,[20],Active
same,Activity,[21],20%
same,Activity,[22],Active
same,Activity,[23],Active
same,Activity,[24],72%
same,Activity,[25],20%
same,Activity,[26],Active
same,Activity,[27],88 µg
same,Activity,[28],inactive
same,Activity,[29],Active
same,Activity,[30],11%
same,Activity,[31],61%
same,Activity,[32],61%
same,Activity,[33],30%
same,Activity,[34],Active
same,Activity,[35],Non-Toxic
same,Activity,[36],Active
same,Activity,[2],32%
Cc1cc(NC(=O)NCCCCCCCCCCCCCCCC(=O)O)ccc1Cl,Activity,[13],inactive
same,Activity,[37],inactive
same,Activity,[1],inactive
same,Activity,[36],inactive
same,Activity,[2],inactive
O=C(O)CCCCCCCCCCCCCCCNC(=O)Nc1ccc(I)cc1,Activity,[1],inactive
same,Activity,[2],inactive
COc1ccc(NC(=O)NCCCCCCCCCCCCCCCC(=O)O)cc1,Activity,[1],inactive
same,Activity,[2],inactive
O=C(O)CCCCCCCCCCCCCCCNC(=O)Nc1ccc(Cl)c(Cl)c1,Activity,[13],inactive
same,Activity,[38],inactive
same,Activity,[37],inactive
same,Activity,[1],inactive
same,Activity,[39],inactive
same,Activity,[36],inactive
same,Activity,[2],inactive
CNC(=O)c1cc(Oc2ccc(NC(=O)Nc3ccc(Cl)c(C(F)(F)F)c3)cc2)ccn1,Activity,[34],Active
CCNC(=O)NCCCCCCCCCCCCCCCC(=O)O,Activity,[38],inactive
same,Activity,[1],inactive
same,Activity,[31],inactive
same,Activity,[39],inactive
same,Activity,[2],inactive
Cc1ccc(NC(=O)NCCCCCCCCCCCCCCCC(=O)O)cc1,Activity,[1],inactive
same,Activity,[2],inactive
CC(C)(C)c1ccc(NC(=O)NCCCCCCCCCCCCCCCC(=O)O)cc1,Activity,[1],inactive
same,Activity,[2],inactive
O=C(O)CCCCCCCCCCCCCCCNC(=O)Nc1ccccc1,Activity,[13],inactive
same,Activity,[38],inactive
same,Activity,[37],inactive
same,Activity,[1],inactive
same,Activity,[39],inactive
same,Activity,[36],inactive
same,Activity,[2],inactive
O=C(O)CCCCCCCCCCCCCCCNC(=O)Nc1ccc(Cl)cc1,Activity,[1],inactive
same,Activity,[2],inactive
